The text below walks through data of ChEMBL document CHEMBL1944518, “AlCl3 induced (hetero)arylation of 2,3-dichloroquinoxaline: a one-pot synthesis of mono/disubstituted quinoxalines as potential antitubercular agents” (Bioorg Med Chem, 2012).

For test [1], the target named is T1, Secreted chorismate mutase (Mycobacterium tuberculosis) (UniProt P9WIB9).
T1 sequence (whole entry): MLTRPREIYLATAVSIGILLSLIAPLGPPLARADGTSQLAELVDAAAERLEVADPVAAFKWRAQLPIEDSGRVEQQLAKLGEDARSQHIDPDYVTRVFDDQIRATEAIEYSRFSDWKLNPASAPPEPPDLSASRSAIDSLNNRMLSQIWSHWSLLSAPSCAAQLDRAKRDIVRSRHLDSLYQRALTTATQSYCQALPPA
Nature of the test: Inhibition of Mycobacterium tuberculosis chorismate mutase expressed in Escherichia coli BL21 assessed as conversion of chorismate to prephenate at 50 uM after 5 mins by Spectrophotometry. In short, it runs like this:
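MtCM purified by Ni-NTA from BL21(DE3) carrying pET22b/MtCM; 180 pmol started on 4 mM chorismate (Tris-HCl pH 7.5, EDTA, BSA, β-mercaptoethanol) with effector at 50 μM, 37 °C, 5 min, quenched with 1 N HCl. Absorbance at 274 nm, corrected for compound and no-enzyme blanks; % inhibition = 100 − residual activity.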

Test [2] concerns the target T2, Secreted chorismate mutase (Mycobacterium tuberculosis, UniProt P9WIB9).
T2 sequence (P9WIB9 whole entry): T1 sequence (whole entry)
Description: (§1) Inhibition of Mycobacterium tuberculosis chorismate mutase expressed in Escherichia coli BL21 assessed as conversion of chorismate to prephenate after 5 mins by Spectrophotometry.

In test [3] the target is T1, Secreted chorismate mutase (Mycobacterium tuberculosis). Described as §1.

In the case of `Oc1ccc(-c2nc3ccccc3nc2Cl)c2ccccc12`, the inhibition in test [1] is 35%.
Still for that read-out and setting: under `Oc1ccc(-c2nc3ccccc3nc2-c2c[nH]c3ccc(Br)cc23)c(O)c1` stands 21%; under `Oc1ccc(-c2nc3ccccc3nc2Cl)c(O)c1`, 31%.
For the compound `Fc1cc2[nH]cc(-c3nc4ccccc4nc3Cl)c2cc1F`, the 50% inhibitory concentration (IC50) in test [2] stood at 19.7 µM. Also, the inhibition result in test [3] is “Dose-dependent effect”; in test [1], 64%.
Consider `COc1ccc2c(-c3nc4ccccc4nc3-c3c[nH]c4ccccc34)c[nH]c2c1`, for which, in test [1], the inhibition was 45%.
Same read-out and setting: under `Fc1cc2[nH]cc(-c3nc4ccccc4nc3-c3c[nH]c4ccc(Br)cc34)c2cc1F` stands 27%; under `COc1ccc2c(-c3nc4ccccc4nc3Cl)c[nH]c2c1`, 42%.
Turning to `COc1ccc2[nH]cc(-c3nc4ccccc4nc3Cl)c2c1`, the inhibition in test [1] worked out at 36%.
Still for that read-out and setting: under `Oc1ccc2ccccc2c1-c1nc2ccccc2nc1-c1c[nH]c2ccc(Br)cc12` stands 35%.
The same measure, in the same setting: under `Brc1ccc2[nH]cc(-c3nc4ccccc4nc3-c3c[nH]c4ccccc34)c2c1` stands 31%.

In general, inhibition refers to the percentage by which the read-out fell short of the control. As usually defined, the IC50 is the concentration needed to halve the response being measured.
